# Data as given in ChEMBL document CHEMBL1275439, “Acquisition of a plasmid-borne blaOXA-58 gene with an upstream IS1008 insertion conferring a high level of carbapenem resistance to Acinetobacter baumannii” (2008).
# Key:
# Format in all cases: functional
# Escherichia coli [1] = assay: Antimicrobial activity against Escherichia coli DH5alpha harboring plasmid containing OXA-58-3 by broth dilution test
# Acinetobacter baumannii [2] = assay: Antimicrobial activity against Acinetobacter baumannii Ab290 harboring TVICU53 plasmid by broth dilution test
# In short: (§1)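 Recombinant plasmids were electroporated (2.5 kV, 25 µF) into electrocompetent cells harvested at exponential phase (OD600 0.5–0.7). Cells were recovered in SOC broth at 37°C for 1 h and selected on antibiotics. MICs were then read by Sensititre broth dilution or agar dilution per CLSI, with carbapenems confirmed by Etest. Tests were run in duplicate with ATCC 25922/27853 controls.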
# Acinetobacter baumannii [3] = assay: Antimicrobial activity against Acinetobacter baumannii Ab290 containing plasmid harboring OXA-58-3 by broth dilution test; in short: as §1
# Acinetobacter baumannii [4] = assay: Antimicrobial activity against Acinetobacter baumannii Ab290 containing plasmid harboring OXA-58-4 by broth dilution test; in short: as §1
# Escherichia coli [5] = assay: Antimicrobial activity against Escherichia coli DH5alpha by broth dilution test
# Escherichia coli [6] = assay: Antimicrobial activity against Escherichia coli DH5alpha harboring plasmid containing OXA-58-4 by broth dilution test
# Acinetobacter baumannii [7] = assay: Antimicrobial activity against Acinetobacter baumannii Ab290 by broth dilution test
# In short: (§2)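 MICs determined by broth dilution on automated Sensititre susceptibility plates or by agar dilution, interpreted per CLSI guidelines. Carbapenem MICs confirmed by Etest. E. coli ATCC 25922 and P. aeruginosa ATCC 27853 served as quality-control strains. All tests done in duplicate.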
# Acinetobacter baumannii [8] = assay: Antimicrobial activity against Acinetobacter baumannii ATCC 15151T by broth dilution test; in short: as §2
# Acinetobacter baumannii [9] = assay: Antimicrobial activity against Acinetobacter baumannii TVICU53 by broth dilution test
# In short: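 MICs by broth dilution on automated susceptibility plates, or by agar dilution, read and interpreted per CLSI guidelines; carbapenem MICs confirmed by Etest. Clinical isolate tested against a panel of aminoglycosides, β-lactams, β-lactam/inhibitor combinations, carbapenems, ciprofloxacin, chloramphenicol and trimethoprim-sulfamethoxazole. E. coli ATCC 25922 and P. aeruginosa ATCC 27853 run as quality controls. All tests done in duplicate.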
# Acinetobacter baumannii [10] = assay: Antimicrobial activity against Acinetobacter baumannii ATCC 15151T containing plasmid harboring OXA-58-3 by broth dilution test; in short: as §1
Structure (SMILES),MIC (Escherichia coli [1]) [µg/mL],MIC (Acinetobacter baumannii [2]) [µg/mL],MIC (Acinetobacter baumannii [3]) [µg/mL],MIC (Acinetobacter baumannii [4]) [µg/mL],MIC (Escherichia coli [5]) [µg/mL],MIC (Escherichia coli [6]) [µg/mL],MIC (Acinetobacter baumannii [7]) [µg/mL],MIC (Acinetobacter baumannii [8]) [µg/mL],MIC (Acinetobacter baumannii [9]) [µg/mL],MIC (Acinetobacter baumannii [10]) [µg/mL]
CC1(C)S[C@@H]2[C@H](NC(=O)[C@H](N)c3ccc(O)cc3)C(=O)N2[C@H]1C(=O)O [AMOXICILLIN],> 256,> 256,> 256,> 256,8,> 256,32,> 256,> 256,
C[C@H]1[C@H](NC(=O)/C(=N\OC(C)(C)C(=O)O)c2csc(N)n2)C(=O)N1S(=O)(=O)O [AZTREONAM],< 0.12,16,16,,< 0.12,,,64,64,128
Cc1nnc(SCC2=C(C(=O)O)N3C(=O)[C@@H](NC(=O)Cn4cnnn4)[C@H]3SC2)s1 [CEFAZOLIN],8,,,,4,,> 128,> 128,> 128,
CO/N=C(\C(=O)N[C@@H]1C(=O)N2C(C(=O)O)=C(COC(C)=O)CS[C@H]12)c1csc(N)n1 [CEFOTAXIME],,8,8,,< 0.12,,8,16,64,16
CC(C)(O/N=C(\C(=O)N[C@@H]1C(=O)N2C(C(=O)[O-])=C(C[n+]3ccccc3)CS[C@H]12)c1csc(N)n1)C(=O)O [CEFTAZIDIME],< 0.12,4,4,,< 0.12,,4,8,128,8
CO/N=C(\C(=O)N[C@@H]1C(=O)N2C(C(=O)O)=C(COC(N)=O)CS[C@H]12)c1ccco1 [CEFUROXIME],4,32,32,,4,,32,> 128,> 128,
C[C@@H](O)[C@H]1C(=O)N2C(C(=O)O)=C(SCCNC=N)C[C@H]12 [IMIPENEM ANHYDROUS],2,32,64,1,0.25,0.25,0.25,0.5,64,32
C[C@@H](O)[C@H]1C(=O)N2C(C(=O)O)=C(S[C@@H]3CN[C@H](C(=O)N(C)C)C3)[C@H](C)[C@H]12 [MEROPENEM],,16,16,0.5,< 0.25,,0.25,0.5,16,32
CC1(C)S[C@@H]2[C@H](NC(=O)[C@H](C(=O)O)c3ccsc3)C(=O)N2[C@H]1C(=O)O [TICARCILLIN],> 1020,> 1020,> 1020,256,8,256,16,8,> 1020,> 1020
